Experimental data gathered from unrelated publications.
Compare with care: the assays were run in different laboratories.
Target: Bone morphogenetic protein receptor type-2 (BMPR2, Homo sapiens, UniProt Q13873)
One construct used (Q13873 27-1038): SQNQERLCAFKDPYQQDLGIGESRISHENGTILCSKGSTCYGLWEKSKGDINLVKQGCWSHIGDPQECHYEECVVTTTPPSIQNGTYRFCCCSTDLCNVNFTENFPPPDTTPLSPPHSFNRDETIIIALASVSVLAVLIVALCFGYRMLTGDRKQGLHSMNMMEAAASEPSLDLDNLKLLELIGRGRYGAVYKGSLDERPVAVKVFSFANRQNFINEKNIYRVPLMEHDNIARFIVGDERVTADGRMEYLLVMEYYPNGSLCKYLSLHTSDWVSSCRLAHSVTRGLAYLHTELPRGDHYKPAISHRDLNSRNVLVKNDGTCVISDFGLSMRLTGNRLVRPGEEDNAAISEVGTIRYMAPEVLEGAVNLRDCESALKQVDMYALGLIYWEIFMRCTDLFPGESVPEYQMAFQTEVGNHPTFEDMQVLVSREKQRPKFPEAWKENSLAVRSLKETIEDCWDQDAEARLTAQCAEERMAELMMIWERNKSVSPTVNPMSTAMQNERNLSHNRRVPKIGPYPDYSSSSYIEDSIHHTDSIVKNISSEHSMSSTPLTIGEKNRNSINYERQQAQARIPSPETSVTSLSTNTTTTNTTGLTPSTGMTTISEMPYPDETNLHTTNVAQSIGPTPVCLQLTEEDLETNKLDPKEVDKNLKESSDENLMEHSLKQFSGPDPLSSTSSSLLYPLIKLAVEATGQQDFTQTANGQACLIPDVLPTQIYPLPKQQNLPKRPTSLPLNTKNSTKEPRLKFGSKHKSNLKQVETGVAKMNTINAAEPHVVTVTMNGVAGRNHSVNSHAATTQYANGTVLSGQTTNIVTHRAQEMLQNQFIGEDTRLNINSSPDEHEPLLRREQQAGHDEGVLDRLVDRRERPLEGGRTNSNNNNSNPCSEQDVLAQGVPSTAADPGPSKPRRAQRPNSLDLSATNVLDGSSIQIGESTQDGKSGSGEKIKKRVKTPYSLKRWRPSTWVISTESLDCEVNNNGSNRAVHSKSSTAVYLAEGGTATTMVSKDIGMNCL

C[C@@H]1CN(c2cc(-c3nn(C)c4ccc(OC5(C)CC5)cc34)ncn2)C[C@H](C)O1
remaining binding (cell-free assay; competition with immobilised ligand; 1 µM): 54%

COc1cnc(Nc2cccc(S(N)(=O)=O)c2)nc1N1CCN(c2ccccc2)C(=O)C1
remaining binding (binding; competition with immobilised ligand; 1 µM): 0%

FC(F)(F)Oc1cccc(-c2cnc3ccc(-c4ccncc4)nn23)c1
remaining binding (cell-free assay; competition with immobilised ligand; 5 µM): 56%

C[C@H]1CCN(c2nccc(-c3cnn4ncccc34)n2)C1
remaining binding (binding; 1 µM): 97%

COc1cnc(Nc2cccc(S(N)(=O)=O)c2)nc1N1CCN(c2ccccc2)CC1
remaining binding (binding; competition with immobilised ligand; 1 µM): 0.1%

N[C@H]1CCN(c2nccc(-c3cnn4ncccc34)n2)C1
remaining binding (binding; 1 µM): 100%

O=C(O)c1cc(-c2ccc(C3CCNCC3)cc2)c2ccc(-c3ccc(C(F)(F)F)cc3)cc2c1
remaining binding (cell-free assay; competition with immobilised ligand; 1 µM): 100%

COc1ncc2cc3ccccc3nc2c1C#N
remaining binding (cell-free assay; competition with immobilised ligand; 5 µM): 100%

CN(CCCC(F)(F)F)c1nccc(-c2cnn3ncccc23)n1
remaining binding (binding; 1 µM): 97%

C[C@@H]1CN(c2ccc3ncc(-c4ccc5[nH]nc(C6CC6)c5c4)n3n2)C[C@H](C)O1
remaining binding (binding; competition with immobilised ligand; 0.5 µM): 56%

CN(C)c1ncc(F)c(-c2cnn3ncccc23)n1
remaining binding (binding; 1 µM): 74%

CCOC(=O)c1cc2cc(-c3cc(C(=O)NCc4ccc(C(=O)O)cc4)nn3C)ccc2[nH]1
remaining binding (cell-free assay; competition with immobilised ligand; 0.1 µM): 82%

O=C(c1ccc(Nc2nccc(-c3cc4ccccc4s3)n2)cc1)N1CCC(N2CCCC2)CC1
remaining binding (binding; competition with immobilised ligand; 1 µM): 67%

CCC(=N\O)/C(C)=C/c1ccc(F)cc1
remaining binding (cell-free assay; competition with immobilised ligand; 1 µM): 81%

O=C(NCCCN1CCOCC1)c1ccc(Nc2ncc(Cl)c(-c3ccc(Cl)s3)n2)cc1
remaining binding (binding; competition with immobilised ligand; 1 µM): 55%

O=C(NCC1CCOCC1)c1n[nH]cc1NC(=O)c1c(F)cccc1F
remaining binding (binding; competition with immobilised ligand; 1 µM): 86%

CC1CCCN1c1nccc(-c2cnn3ncccc23)n1 (stereo not drawn)
remaining binding (binding; 1 µM): 97%

Cc1c(NC(=O)c2cc(C(N)=O)nc3cc(F)ccc23)c(C(F)(F)F)nn1Cc1ccc(C(C)(C)C)cc1
remaining binding (cell-free assay; competition with immobilised ligand; 1 µM): 100%

Cc1cnc(Nc2ccc(C(=O)N3CCC(N4CCCC4)CC3)cc2)nc1-c1cc2ccccc2s1
remaining binding (binding; competition with immobilised ligand; 1 µM): 25%

CN(C)c1nccc(-c2cnn3ncccc23)n1
remaining binding (binding; 1 µM): 99%

CSc1cccnc1N1CCN(Cc2nc3ccccc3[nH]2)CC1
remaining binding (cell-free assay; competition with immobilised ligand; 1 µM): 80%

CN(C)c1nccc(-c2cnc3ncccn23)n1
remaining binding (binding; 1 µM): 67%

O=C(NCc1ncc(C(F)(F)F)cc1Cl)c1ccc2c(c1)C1(CCS(=O)(=O)CC1)[C@H](C1CC1)N2S(=O)(=O)c1ccc(F)cc1
remaining binding (cell-free assay; competition with immobilised ligand; 1 µM): 80%

N#Cc1ccccc1CSc1nnc2c(n1)[nH]c1ccccc12
remaining binding (binding; competition with immobilised ligand; 10 µM): 90%
